Experimental findings from ChEMBL document CHEMBL1152541, “Staurosporine tethered peptide ligands that target cAMP-dependent protein kinase (PKA): optimization and selectivity profiling” (Bioorg Med Chem, 2009) are described below.

*1 amine or outer side, *2 acyl side, *3 side chain or, on linkers, in order; H or OH if unused. Where a SMILES comes first, the peptide text is derived from it. Bridges are numbered along the chain shown (N, C = ends). [ ]: non-standard residue; d: D form. The star is where a group is joined. Staurosporine = CO[C@@H]1[C@H](N(C)*)C[C@H]2O[C@]1(C)n1c3ccccc3c3c4c(c5c6ccccc6n2c5c31)C(=O)NC4; Suc = O=C(CCC(=O)[*:2])[*:1]; Dap = NC[C@H](N)C(=O)O; βAla = NCCC(=O)O

Assay [1] addresses Serine/threonine-protein kinase pim-1 (Homo sapiens) (UniProt P11309). Nature of the assay: Binding affinity to human PIM1 at 500 nM by cell-based competition binding assay relative to control in presence of DTT.
In assay [2] the target is T1, Serine/threonine-protein kinase DCLK1 (Homo sapiens) (UniProt O15075).
T1 sequence (whole entry): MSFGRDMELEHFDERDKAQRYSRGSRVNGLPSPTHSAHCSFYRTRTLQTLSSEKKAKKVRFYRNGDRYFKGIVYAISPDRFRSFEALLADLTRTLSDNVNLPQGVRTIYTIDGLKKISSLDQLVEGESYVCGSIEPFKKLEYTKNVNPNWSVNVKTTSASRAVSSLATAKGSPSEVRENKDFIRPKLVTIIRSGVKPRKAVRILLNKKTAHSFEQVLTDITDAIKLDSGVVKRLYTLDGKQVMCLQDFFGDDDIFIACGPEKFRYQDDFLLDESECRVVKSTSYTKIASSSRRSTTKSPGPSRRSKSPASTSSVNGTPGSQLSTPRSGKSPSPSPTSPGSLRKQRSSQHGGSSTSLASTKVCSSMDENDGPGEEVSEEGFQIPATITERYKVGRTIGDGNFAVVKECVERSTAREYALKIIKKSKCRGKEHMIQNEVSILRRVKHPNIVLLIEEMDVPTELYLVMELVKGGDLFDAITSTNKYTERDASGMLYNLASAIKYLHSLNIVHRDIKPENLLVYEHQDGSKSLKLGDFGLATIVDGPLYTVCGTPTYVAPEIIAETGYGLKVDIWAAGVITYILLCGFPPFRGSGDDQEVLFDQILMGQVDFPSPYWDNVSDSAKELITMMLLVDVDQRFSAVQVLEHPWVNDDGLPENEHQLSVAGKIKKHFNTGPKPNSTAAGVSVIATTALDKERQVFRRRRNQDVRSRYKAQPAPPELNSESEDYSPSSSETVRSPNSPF
Nature of the assay: Binding affinity to human DCAMKL1 at 500 nM by cell-based competition binding assay relative to control in presence of DTT. An outline of the steps:
(§1)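 Commercial (Ambit) competitive kinase-binding panel of 90 kinases measured the binding profile. Run under reducing conditions of 7.5 mM DTT. Binding is expressed relative to control.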

Assay [3] has as its target Platelet-derived growth factor receptor beta (Homo sapiens) (UniProt P09619). Nature of the assay: Binding affinity to human PDGFRbeta at 500 nM by cell-based competition binding assay relative to control in presence of DTT.
The target of assay [4] is MAP/microtubule affinity-regulating kinase 3 (Homo sapiens) (UniProt P27448). In words: Binding affinity to human MARK3 at 500 nM by cell-based competition binding assay relative to control in presence of DTT. The gist of the method:
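Kinase binding profile from a commercial panel of 90 kinases, run as a competitive binding assay. The panel was screened under reducing conditions of 7.5 mM DTT. Signal was compared with the untreated control.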

Assay [5] has as its target T2, Serine/threonine-protein kinase STK11 (Homo sapiens) (UniProt Q15831).
T2 sequence (whole entry): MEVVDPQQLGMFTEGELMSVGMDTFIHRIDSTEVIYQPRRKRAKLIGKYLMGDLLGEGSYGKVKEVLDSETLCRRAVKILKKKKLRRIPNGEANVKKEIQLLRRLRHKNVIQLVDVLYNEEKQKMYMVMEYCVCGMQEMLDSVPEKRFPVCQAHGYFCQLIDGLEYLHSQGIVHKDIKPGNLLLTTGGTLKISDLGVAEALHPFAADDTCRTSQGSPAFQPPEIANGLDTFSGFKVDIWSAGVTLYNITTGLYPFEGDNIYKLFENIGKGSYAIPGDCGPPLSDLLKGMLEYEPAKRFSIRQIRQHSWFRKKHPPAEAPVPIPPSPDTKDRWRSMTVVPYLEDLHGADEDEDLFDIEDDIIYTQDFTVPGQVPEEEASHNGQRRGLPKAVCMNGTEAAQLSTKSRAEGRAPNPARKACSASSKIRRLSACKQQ
Nature of the assay: Binding affinity to human LKB1 at 500 nM by cell-based competition binding assay relative to control in presence of DTT. The gist of the method: (§2)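 Competition binding screen (Ambit) across a panel of 90 kinases, scoring test ligand displacement of each kinase's binding relative to control. The screen ran under reducing conditions with 7.5 mM DTT.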

Assay [6] addresses Ribosomal protein S6 kinase alpha-3 (Homo sapiens) (UniProt P51812). Nature of the assay: Binding affinity to human RPS6KA3 kinase domain 1 at 200 nM by cell-based competition binding assay relative to control in presence of DTT.
In assay [7] the test system is Epidermal growth factor receptor (Homo sapiens), P00533 [L858R]. In words: Binding affinity to human EGFR L858R mutant at 200 nM by cell-based competition binding assay relative to control in presence of DTT. The gist of the method: as §1
In assay [8] the target is Insulin receptor (Homo sapiens) (UniProt P06213). Nature of the assay: Binding affinity to human INSR at 200 nM by cell-based competition binding assay relative to control in presence of DTT. An outline of the steps:
as §2

Assay [9] addresses Serine/threonine-protein kinase PAK 2 (Homo sapiens) (UniProt Q13177). In words: Binding affinity to human PAK2 at 200 nM by cell-based competition binding assay relative to control in presence of DTT.
In assay [10] the target is Cyclin-dependent kinase 9 (Homo sapiens) (UniProt P50750). Nature of the assay: Binding affinity to human CDK9 at 200 nM by cell-based competition binding assay relative to control in presence of DTT. An outline of the steps: as §1
Assay [11] deals with MAP/microtubule affinity-regulating kinase 3 (Homo sapiens) (UniProt P27448). In words: Binding affinity to human MARK3 at 200 nM by cell-based competition binding assay relative to control in presence of DTT. The gist of the method: as §2
In assay [12] the target is Cyclin-dependent kinase 16 (Homo sapiens) (UniProt Q00536). In words: Binding affinity to human PCTK1 at 50 nM by cell-based competition binding assay relative to control in presence of DTT.
For assay [13], the target named is Mitogen-activated protein kinase 3 (Homo sapiens) (UniProt P27361). Nature of the assay: Binding affinity to human ERK1 at 50 nM by cell-based competition binding assay relative to control in presence of DTT. The gist of the method:
as §1

In assay [14] the target is Receptor-type tyrosine-protein kinase FLT3 (Homo sapiens) (UniProt P36888). Nature of the assay: Binding affinity to human FLT3 at 50 nM by cell-based competition binding assay relative to control in presence of DTT. The gist of the method: as §1
Assay [15] concerns the target Phosphatidylinositol 4,5-bisphosphate 3-kinase catalytic subunit gamma isoform (Homo sapiens) (UniProt P48736). Nature of the assay: Binding affinity to human PIK3Cgamma at 50 nM by cell-based competition binding assay relative to control in presence of DTT.
Assay [16] deals with Mast/stem cell growth factor receptor Kit (Homo sapiens), P10721 [V559D,T670I]. In words: Binding affinity to human KIT V559D,T670I mutant at 50 nM by cell-based competition binding assay relative to control in presence of DTT. An outline of the steps: as §2
Assay [17] addresses Angiopoietin-1 receptor (Homo sapiens) (UniProt Q02763). In words: Binding affinity to human TIE2 at 50 nM by cell-based competition binding assay relative to control in presence of DTT.
Assay [18] addresses Proto-oncogene tyrosine-protein kinase Src (Homo sapiens) (UniProt P12931). In words: Binding affinity to human SRC at 50 nM by cell-based competition binding assay relative to control in presence of DTT.

As for `CO[C@@H]1[C@H](N(C)C(=O)CCC(=O)NCCC(=O)NCCC(=O)NCCC(N)=O)C[C@H]2O[C@]1(C)n1c3ccccc3c3c4c(c5c6ccccc6n2c5c31)C(=O)NC4`, the Activity in assay [1] amounted to 20%; in [2], 100%; in assay [3] it was 0.05%; in assay [4], 16%; in [5], 41%.
In the case of `CO[C@@H]1[C@H](N(C)C(=O)CCC(=O)NCCC(=O)NCCC(=O)NCCC(=O)NCCC(=O)NCCC(=O)NCCC(=O)NCCC(=O)N[C@H]2CSSC[C@@H](C(=O)NCC(N)=O)NC(=O)CNC(=O)[C@H](Cc3ccccc3)NC(=O)[C@H](C(C)C)NC(=O)[C@H](CCCNC(=N)N)NC(=O)[C@H](Cc3ccccc3)NC(=O)[C@H](C(C)C)NC2=O)C[C@H]2O[C@]1(C)n1c3ccccc3c3c4c(c5c6ccccc6n2c5c31)C(=O)NC4` ({Staurosporine-Suc-βAla-βAla-βAla-βAla-βAla-βAla-βAla}-CVFRVFGCG-NH2; disulfide 1-8), the Activity came out at 100% in assay [6]; 86% in [7]; 100% in assay [8]; 36% in assay [9]; 100% in assay [10]; 18% in [11].
Regarding `CO[C@@H]1[C@H](N(C)C(=O)CCC(=O)NCCC(=O)NCCC(=O)NCCC(=O)NCCC(=O)NCCC(=O)NCCC(=O)NCCC(=O)N[C@H]2CNC(=O)C[C@@H](C(N)=O)NC(=O)CNC(=O)[C@H](Cc3ccccc3)NC(=O)[C@H](C(C)C)NC(=O)[C@H](CCCNC(=N)N)NC(=O)[C@H](Cc3ccccc3)NC(=O)[C@H](C(C)C)NC2=O)C[C@H]2O[C@]1(C)n1c3ccccc3c3c4c(c5c6ccccc6n2c5c31)C(=O)NC4` ({Staurosporine-Suc-βAla-βAla-βAla-βAla-βAla-βAla-βAla}-[Dap]VFRVFGD-NH2; lactam 1-8), the Activity was 98% in assay [12]; 100% in assay [13]; 7.4% in [14]; 91% in assay [15]; 59% in assay [16]; 100% in [17]. In assay [18], the Activity turned out to be 100%.
